ChEMBL document CHEMBL1156157, “1,7-Disubstituted oxyindoles are potent and selective EP(3) receptor antagonists” (Bioorg Med Chem Lett, 2010)

Legend:
[1] = biological target: T1, Prostaglandin E2 receptor EP3 subtype (Homo sapiens, UniProt P43115); experiment: Displacement of [3H]PGE2 from human EP3 receptor in buffer
T1 sequence (P43115 whole entry): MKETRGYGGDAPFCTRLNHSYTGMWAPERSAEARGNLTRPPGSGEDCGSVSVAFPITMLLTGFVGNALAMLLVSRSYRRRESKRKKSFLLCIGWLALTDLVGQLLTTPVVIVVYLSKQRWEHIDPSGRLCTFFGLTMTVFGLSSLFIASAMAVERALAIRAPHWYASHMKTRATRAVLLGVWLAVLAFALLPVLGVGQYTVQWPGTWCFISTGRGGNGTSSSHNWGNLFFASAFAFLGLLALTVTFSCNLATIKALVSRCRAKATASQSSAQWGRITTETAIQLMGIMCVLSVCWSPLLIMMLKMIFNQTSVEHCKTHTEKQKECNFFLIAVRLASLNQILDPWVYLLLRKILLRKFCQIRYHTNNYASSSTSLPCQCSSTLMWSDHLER

[2] = biological target: T1, Prostaglandin E2 receptor EP3 subtype; experiment: Displacement of [3H]PGE2 from human EP3 receptor in presence of 10% human serum
[3] = Metabolic stability in human liver microsomes assessed as parent compound remaining after 30 mins; format: ADME, Microsome; conditions: read-out: Stability
Outline: (§1)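 Compounds incubated with liver microsomes from human, rat, mouse, dog or monkey. Read-out is percent parent compound remaining at 30 min of incubation.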

[4] = Metabolic stability in rat liver microsomes assessed as parent compound remaining after 30 mins; format: ADME, Microsome; conditions: read-out: Stability; outline: as §1
[5] = Metabolic stability in mouse liver microsomes assessed as parent compound remaining after 30 mins; format: ADME, Microsome; conditions: read-out: Stability; outline: as §1
Rattus norvegicus = species on record: Rattus norvegicus; experiment: Antithrombotic activity in rat assessed as platelet aggregation; format: functional
Outline: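 Functional EP3 antagonism measured in a rat platelet aggregation assay. Values reported as EC50 in nM.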

Cytochrome P450 3A4 = Cytochrome P450 3A4 (Homo sapiens, UniProt P08684); experiment: Inhibition of human CYP3A4 using 7-benzyloxy-4-trifluoromethylcoumarin as substrate; format: ADME
Outline: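 Inhibition of human CYP3A4 with 7-benzyloxy-4-trifluoromethylcoumarin (BFC) as substrate. Values given as IC50.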

Cytochrome P450 3A4, sequence (P08684 whole entry): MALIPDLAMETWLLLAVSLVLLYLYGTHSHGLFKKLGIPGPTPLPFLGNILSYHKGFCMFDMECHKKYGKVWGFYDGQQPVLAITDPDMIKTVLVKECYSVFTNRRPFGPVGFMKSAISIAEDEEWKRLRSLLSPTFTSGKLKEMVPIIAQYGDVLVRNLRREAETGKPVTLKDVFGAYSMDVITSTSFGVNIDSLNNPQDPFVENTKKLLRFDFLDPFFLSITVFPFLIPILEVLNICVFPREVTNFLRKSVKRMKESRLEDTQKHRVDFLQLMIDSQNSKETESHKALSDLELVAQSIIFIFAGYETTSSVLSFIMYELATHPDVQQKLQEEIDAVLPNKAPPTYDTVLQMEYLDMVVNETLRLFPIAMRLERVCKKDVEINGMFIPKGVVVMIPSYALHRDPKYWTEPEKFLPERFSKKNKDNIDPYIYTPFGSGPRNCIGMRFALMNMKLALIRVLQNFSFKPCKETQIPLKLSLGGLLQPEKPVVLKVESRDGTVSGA

Structure (SMILES) | IC50 [1] | IC50 [2] | remaining at 0.5 h [3] | remaining at 0.5 h [4] | remaining at 0.5 h [5] | EC50 (Rattus norvegicus) | IC50 (Rattus norvegicus) | inhibition (INH) (Cytochrome P450 3A4)
CC1C(=O)N(Cc2ccc3ccccc3c2)c2c(/C=C/C(=O)NS(=O)(=O)c3cc(F)c(F)cc3F)cccc21 (stereo not drawn) | 0.3 nM | 5.4 nM | 13.7% | 17.6% | 5.1% | 19 nM | – | –
CC1C(=O)N(Cc2ccc(F)c(F)c2)c2c(/C=C/C(=O)NS(=O)(=O)c3cccc(Cl)c3)cccc21 (stereo not drawn) | 4 nM | 39 nM | – | – | – | – | – | –
CC1C(=O)N(Cc2ccc(Cl)cc2Cl)c2c(/C=C/C(=O)NS(=O)(=O)c3ccc(Cl)c(Cl)c3)cccc21 (stereo not drawn) | 0.9 nM | 9.8 nM | – | – | – | – | – | –
O=C(/C=C/c1cccc2c1N(Cc1ccc3ccccc3c1)C(=O)C2(F)F)NS(=O)(=O)c1ccc(F)cc1 | 2.7 nM | 27.2 nM | – | – | – | – | > 800 nM | Active
O=C(/C=C/c1cccc2c1N(Cc1ccc3ccccc3c1)C(=O)C2(F)F)NS(=O)(=O)c1ccc(Cl)cc1 | 5.5 nM | 125 nM | – | – | – | – | > 800 nM | Active
O=C(/C=C/c1cccc2c1N(Cc1ccc(F)c(F)c1)C(=O)C2)NS(=O)(=O)c1cc(F)c(F)cc1F | 0.7 nM | 42 nM | – | – | – | – | – | –
O=C(/C=C/c1cccc2c1N(Cc1ccc(F)c(F)c1)C(=O)C2)NS(=O)(=O)c1cc(Cl)c(Cl)s1 | 0.4 nM | 55.4 nM | – | – | – | – | – | –
CC1C(=O)N(Cc2ccc(Cl)cc2Cl)c2c(/C=C/C(=O)NS(=O)(=O)c3ccc(F)c(F)c3)cccc21 (stereo not drawn) | 0.4 nM | 3.3 nM | 64.7% | 62.1% | 16% | – | – | –
O=C(/C=C/c1cccc2c1N(Cc1ccc3ccccc3c1)C(=O)C21OCCO1)NS(=O)(=O)c1cc(Cl)c(Cl)s1 | 7.9 nM | 82.4 nM | – | – | – | – | – | –
O=C(/C=C/c1cccc2c1N(Cc1ccc(Cl)cc1Cl)C(=O)C2(F)F)NS(=O)(=O)c1ccc(Cl)cc1 | 1.1 nM | 251 nM | – | – | – | – | > 800 nM | Active
O=C(/C=C/c1cccc2c1N(Cc1ccc(F)c(F)c1)C(=O)C2(F)F)NS(=O)(=O)c1ccc(F)c(F)c1 | 1.3 nM | 251 nM | – | – | – | – | > 800 nM | Active
O=C(/C=C/c1cccc2c1N(Cc1ccc(F)c(F)c1)C(=O)C2(F)F)NS(=O)(=O)c1ccc(Cl)c(Cl)c1 | 1.3 nM | – | – | – | – | – | > 800 nM | Active
O=C(/C=C/c1cccc2c1N(Cc1ccc(F)c(F)c1)C(=O)C2(F)F)NS(=O)(=O)c1cccc(Cl)c1 | 5 nM | 416 nM | – | – | – | – | > 800 nM | Active
O=C(/C=C/c1cccc2c1N(Cc1ccc(Cl)cc1Cl)C(=O)C2)NS(=O)(=O)c1cccc(Cl)c1 | 0.5 nM | 9.4 nM | 50.4% | 21% | 33.9% | 290 nM | – | –
O=C(/C=C/c1cccc2c1N(Cc1ccc(F)c(F)c1)C(=O)C2)NS(=O)(=O)c1ccc(Cl)c(Cl)c1 | 0.3 nM | 55.4 nM | – | – | – | – | – | –
O=C(/C=C/c1cccc2c1N(Cc1ccc(F)c(F)c1)C(=O)C2(F)F)NS(=O)(=O)c1cc(Cl)c(Cl)s1 | 7.2 nM | 980 nM | – | – | – | – | > 800 nM | Active
O=C(/C=C/c1cccc2c1N(Cc1ccc(F)c(F)c1)C(=O)C2(F)F)NS(=O)(=O)c1cc(F)c(F)cc1F | 16.5 nM | 721 nM | – | – | – | – | > 800 nM | Active
CC1C(=O)N(Cc2ccc(F)c(F)c2)c2c(/C=C/C(=O)NS(=O)(=O)c3ccc(Cl)c(Cl)c3)cccc21 (stereo not drawn) | 0.9 nM | 95.8 nM | – | – | – | – | – | –
O=C(/C=C/c1cccc2c1N(Cc1ccc3ccccc3c1)C(=O)C2=O)NS(=O)(=O)c1ccc(Cl)c(Cl)c1 | 1 nM | 12.7 nM | – | – | – | – | – | –
O=C(/C=C/c1cccc2c1N(Cc1ccc(Cl)cc1Cl)C(=O)C2(F)F)NS(=O)(=O)c1ccc(F)cc1 | 0.2 nM | 64.7 nM | – | – | – | – | > 800 nM | Active
O=C(/C=C/c1cccc2c1N(Cc1ccc3ccccc3c1)C(=O)C2=O)NS(=O)(=O)c1cc(F)c(F)cc1F | 0.6 nM | 17.4 nM | – | – | – | – | – | –
O=C(/C=C/c1cccc2c1N(Cc1ccc(Cl)cc1Cl)C(=O)C2)NS(=O)(=O)c1ccc(Cl)c(Cl)c1 | 1.2 nM | 3.3 nM | 53.3% | 26.8% | 56.1% | 316 nM | – | –
CC1C(=O)N(Cc2ccc(F)c(F)c2)c2c(/C=C/C(=O)NS(=O)(=O)c3cc(F)c(F)cc3F)cccc21 (stereo not drawn) | 1.4 nM | 10.7 nM | – | – | – | – | – | –
